Assays:
Type in all cases: functional
[1] = test system: Malme-3M; assay: Growth inhibition of human MALME-3M cells at 10 uM after 48 hrs by coulter counter method; details: read-out: GI
Summary of the method: (§1)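 NCI 60-cell-line panel, single dose. Compound dissolved first in DMSO, then diluted in phosphate-buffered saline so that every final dilution held under 1% DMSO. Duplicate wells received cells at 6 × 10⁴ cells/ml. Controls held PBS/DMSO at the same dilution. Plates were incubated 48 h at 37 °C under 5% CO₂. Cells were then diluted 10-fold in saline and counted on a Coulter counter, with counts corrected for the dilution. Results are given as percent growth inhibition.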

[2] = test system: UACC-257; assay: Growth inhibition of human UACC257 cells at 10 uM after 48 hrs by coulter counter method; details: UACC-257, 48 h, read-out: GI; summary of the method: as §1
[3] = test system: SN12C; assay: Growth inhibition of human SN12C cells at 10 uM after 48 hrs by coulter counter method; details: read-out: GI; summary of the method: as §1
[4] = test system: EKVX; assay: Growth inhibition of human EKVX cells at 10 uM after 48 hrs by coulter counter method; details: read-out: GI; summary of the method: as §1
[5] = test system: NCI-H522; assay: Growth inhibition of human NCI-H522 cells at 10 uM after 48 hrs by coulter counter method; details: NCI-H522, 48 h, read-out: GI; summary of the method: as §1
[6] = test system: NCI-H23; assay: Growth inhibition of human NCI-H23 cells at 10 uM after 48 hrs by coulter counter method; details: NCI-H23, 48 h, read-out: GI; summary of the method: as §1
[7] = test system: NCI/ADR-RES; assay: Growth inhibition of human NCI/ADR-RES cells at 10 uM after 48 hrs by coulter counter method; details: read-out: GI; summary of the method: as §1
[8] = test system: ACHN; assay: Growth inhibition of human ACHN cells at 10 uM after 48 hrs by coulter counter method; details: read-out: GI; summary of the method: as §1
[9] = test system: HCT-15; assay: Growth inhibition of human HCT15 cells at 10 uM after 48 hrs by coulter counter method; details: HCT-15, 48 h, read-out: GI; summary of the method: as §1
[10] = test system: BT-549; assay: Growth inhibition of human BT549 cells at 10 uM after 48 hrs by coulter counter method; details: BT-549, 48 h, read-out: GI; summary of the method: as §1
[11] = test system: HCT-116; assay: Growth inhibition of human HCT116 cells at 10 uM after 48 hrs by coulter counter method; details: HCT-116, 48 h, read-out: GI; summary of the method: as §1
[12] = test system: A549; assay: Growth inhibition of human A549 cells at 10 uM after 48 hrs by coulter counter method; details: A549, 48 h, read-out: GI; summary of the method: as §1
[13] = test system: OVCAR-8; assay: Growth inhibition of human OVCAR8 cells at 10 uM after 48 hrs by coulter counter method; details: OVCAR-8, 48 h, read-out: GI; summary of the method: as §1
[14] = test system: RPMI-8226; assay: Growth inhibition of human RPMI8226 cells at 10 uM after 48 hrs by coulter counter method; details: RPMI-8226, 48 h, read-out: GI; summary of the method: as §1
[15] = test system: SNB-75; assay: Growth inhibition of human SNB75 cells at 10 uM after 48 hrs by coulter counter method; details: SNB-75, 48 h, read-out: GI; summary of the method: as §1
[16] = test system: M14; assay: Growth inhibition of human M14 cells at 10 uM after 48 hrs by coulter counter method; details: M14, 48 h, read-out: GI; summary of the method: as §1
[17] = test system: T47D; assay: Growth inhibition of human T47D cells at 10 uM after 48 hrs by coulter counter method; details: read-out: GI; summary of the method: as §1
[18] = test system: SNB-19; assay: Growth inhibition of human SNB19 cells at 10 uM after 48 hrs by coulter counter method; details: SNB-19, 48 h, read-out: GI; summary of the method: as §1
[19] = test system: SR; assay: Growth inhibition of human SR cells at 10 uM after 48 hrs by coulter counter method; details: read-out: GI; summary of the method: as §1
[20] = test system: NCI-H226; assay: Growth inhibition of human NCI-H226 cells at 10 uM after 48 hrs by coulter counter method; details: NCI-H226, 48 h, read-out: GI; summary of the method: as §1
[21] = test system: LOX IMVI; assay: Growth inhibition of human LOXIMVI cells at 10 uM after 48 hrs by coulter counter method; details: read-out: GI; summary of the method: as §1
[22] = test system: IGROV-1; assay: Growth inhibition of human IGROV1 cells at 10 uM after 48 hrs by coulter counter method; details: IGROV-1, 48 h, read-out: GI; summary of the method: as §1
[23] = test system: CCRF-CEM; assay: Growth inhibition of human CCRF-CEM cells at 10 uM after 48 hrs by coulter counter method; details: read-out: GI; summary of the method: as §1
[24] = test system: KM12; assay: Growth inhibition of human KM12 cells at 10 uM after 48 hrs by coulter counter method; details: KM12, 48 h, read-out: GI; summary of the method: as §1
[25] = test system: MDA-MB-468; assay: Growth inhibition of human MDA-MB-468 cells at 10 uM after 48 hrs by coulter counter method; details: MDA-MB-468, 48 h, read-out: GI; summary of the method: as §1
[26] = test system: NCI-H322M; assay: Growth inhibition of human NCI-H322M cells at 10 uM after 48 hrs by coulter counter method; details: read-out: GI; summary of the method: as §1
[27] = test system: U-251; assay: Growth inhibition of human U251 cells at 10 uM after 48 hrs by coulter counter method; details: U-251, 48 h, read-out: GI; summary of the method: as §1
[28] = test system: A498; assay: Growth inhibition of human A498 cells at 10 uM after 48 hrs by coulter counter method; details: A498, 48 h, read-out: GI; summary of the method: as §1
[29] = test system: K562; assay: Growth inhibition of human K562 cells at 10 uM after 48 hrs by coulter counter method; details: K562, 48 h, read-out: GI; summary of the method: as §1
[30] = test system: UO-31; assay: Growth inhibition of human UO31 cells at 10 uM after 48 hrs by coulter counter method; details: UO-31, 48 h, read-out: GI; summary of the method: as §1
[31] = test system: SF-295; assay: Growth inhibition of human SF295 cells at 10 uM after 48 hrs by coulter counter method; details: SF-295, 48 h, read-out: GI; summary of the method: as §1
[32] = test system: SK-MEL-2; assay: Growth inhibition of human SK-MEL-2 cells at 10 uM after 48 hrs by coulter counter method; details: SK-MEL-2, 48 h, read-out: GI; summary of the method: as §1
[33] = test system: CAKI-1; assay: Growth inhibition of human Caki1 cells at 10 uM after 48 hrs by coulter counter method; details: CAKI-1, 48 h, read-out: GI; summary of the method: as §1
[34] = test system: MDA-MB-435; assay: Growth inhibition of human MDA-MB-435 cells at 10 uM after 48 hrs by coulter counter method; details: MDA-MB-435, 48 h, read-out: GI; summary of the method: as §1
[35] = test system: UACC-62; assay: Growth inhibition of human UACC62 cells at 10 uM after 48 hrs by coulter counter method; details: UACC-62, 48 h, read-out: GI; summary of the method: as §1
[36] = test system: PC-3; assay: Growth inhibition of human PC3 cells at 10 uM after 48 hrs by coulter counter method; details: PC-3, 48 h, read-out: GI; summary of the method: as §1
[37] = test system: MOLT-4; assay: Growth inhibition of human MOLT4 cells at 10 uM after 48 hrs by coulter counter method; details: MOLT-4, 48 h, read-out: GI; summary of the method: as §1
[38] = test system: SK-MEL-28; assay: Growth inhibition of human SK-MEL-28 cells at 10 uM after 48 hrs by coulter counter method; details: SK-MEL-28, 48 h, read-out: GI; summary of the method: as §1
[39] = test system: HL-60(TB); assay: Growth inhibition of human HL-60(TB) cells at 10 uM after 48 hrs by coulter counter method; details: HL-60, 48 h, read-out: GI
Summary of the method: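 Single-dose screen on the NCI 60-line panel (leukemia subpanel). Compound is dissolved in DMSO and diluted in PBS, with final DMSO below 1%. Duplicate wells hold 6 × 10⁴ cells/ml at 37 °C, 5% CO₂, for 48 h. Cells are counted by Coulter counter after 10-fold saline dilution. Read-out is percent growth versus PBS/DMSO controls, expressed as % growth inhibition.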

[40] = test system: SF-268; assay: Growth inhibition of human SF268 cells at 10 uM after 48 hrs by coulter counter method; details: SF-268, 48 h, read-out: GI; summary of the method: as §1
[41] = test system: HT-29; assay: Growth inhibition of human HT-29 cells at 10 uM after 48 hrs by coulter counter method; details: HT-29, 48 h, read-out: GI; summary of the method: as §1
[42] = test system: MCF7; assay: Growth inhibition of human MCF7 cells at 10 uM after 48 hrs by coulter counter method; details: MCF7, 48 h, read-out: GI; summary of the method: as §1
[43] = test system: 786-0; assay: Growth inhibition of human 786-0 cells at 10 uM after 48 hrs by coulter counter method; details: 786-0, 48 h, read-out: GI; summary of the method: as §1
[44] = test system: SK-MEL-5; assay: Growth inhibition of human SK-MEL-5 cells at 10 uM after 48 hrs by coulter counter method; details: SK-MEL-5, 48 h, read-out: GI; summary of the method: as §1
[45] = test system: TK-10; assay: Growth inhibition of human TK10 cells at 10 uM after 48 hrs by coulter counter method; details: TK-10, 48 h, read-out: GI; summary of the method: as §1

In the case of O=C(CCN1CCCCC1)Nc1nnc(-c2ccc(Cl)cc2)s1, the inhibition of growth at 10 µM [1] is reported as 10.7%, the inhibition of growth at 10 µM [2] is reported as < 10% and the inhibition of growth at 10 µM [3] is reported as < 10%. For the same compound, the inhibition of growth at 10 µM [4] was 20.4%, the inhibition of growth at 10 µM [5] was 19.5% and the inhibition of growth at 10 µM [6] was < 10%. The inhibition of growth at 10 µM [7] was < 10%, the inhibition of growth at 10 µM [8] was < 10% and the inhibition of growth at 10 µM [9] was < 10%. For the same compound, the inhibition of growth at 10 µM [10] was < 10%, the inhibition of growth at 10 µM [11] was < 10% and the inhibition of growth at 10 µM [12] was < 10%. The inhibition of growth at 10 µM [13] was < 10%, the inhibition of growth at 10 µM [14] was < 10% and the inhibition of growth at 10 µM [15] was < 10%. The inhibition of growth at 10 µM [16] was < 10%, the inhibition of growth at 10 µM [17] was < 10% and the inhibition of growth at 10 µM [18] was < 10%. The inhibition of growth at 10 µM [19] was 11.9%, the inhibition of growth at 10 µM [20] was < 10% and the inhibition of growth at 10 µM [21] was < 10%. The inhibition of growth at 10 µM [22] was < 10%, the inhibition of growth at 10 µM [23] was < 10% and the inhibition of growth at 10 µM [24] was < 10%. For the same compound, the inhibition of growth at 10 µM [25] was < 10%, the inhibition of growth at 10 µM [26] was < 10% and the inhibition of growth at 10 µM [27] was 12%. For the same compound, the inhibition of growth at 10 µM [28] was 11.6%, the inhibition of growth at 10 µM [29] was < 10% and the inhibition of growth at 10 µM [30] was 28.6%. For the same compound, the inhibition of growth at 10 µM [31] was 11%, the inhibition of growth at 10 µM [32] was < 10% and the inhibition of growth at 10 µM [33] was 18.8%. For the same compound, the inhibition of growth at 10 µM [34] was < 10%, the inhibition of growth at 10 µM [35] was < 10% and the inhibition of growth at 10 µM [36] was < 10%. For the same compound, the inhibition of growth at 10 µM [37] was < 10%, the inhibition of growth at 10 µM [38] was < 10% and the inhibition of growth at 10 µM [39] was < 10%. For the same compound, the inhibition of growth at 10 µM [40] was < 10%, the inhibition of growth at 10 µM [41] was < 10% and the inhibition of growth at 10 µM [42] was < 10%. For the same compound, the inhibition of growth at 10 µM [43] was < 10%, the inhibition of growth at 10 µM [44] was 24.7% and the inhibition of growth at 10 µM [45] was < 10%.

— ChEMBL document CHEMBL1926577, “Novel 1,3,4-heterodiazole analogues: synthesis and in-vitro antitumor activity” (2012)
